From ChEMBL document CHEMBL4251569, “Camptothecin-psammaplin A hybrids as topoisomerase I and HDAC dual-action inhibitors” (Eur J Med Chem, 2018) come the findings set out here.

Structures are written as SMILES. Calls of active or inactive are those of the source. No cut-off for these calls is given here.

The subject of series [1] is CAPAN-1. The experiment in a line: cells. Particulars: Homo sapiens, CAPAN-1, 72 h. The format is functional, cell-based.
Series [2] relates to HeLa. The series can be described thus: cells. The series is classed as functional, cell-based. Particulars: Homo sapiens, 72 h.
Series [3] concerns DU-145. The series can be described thus: cells. The series is classed as functional, cell-based. The note with it: Homo sapiens, DU-145, 72 h.
Series [4] deals with HepG2. The series can be described thus: Antiproliferative activity against human HepG2 cells after 72 hrs by SRB assay. The format is functional, cell-based. The note with it: HepG2, 72 h.
Series [5] has as its system A2780. The series can be described thus: cells. The series is classed as functional, cell-based. The note with it: Homo sapiens, A2780, 72 h.
Series [6] is described as follows: cells. The series is classed as functional, cell-based. Particulars: Homo sapiens, A2780/DX, 72 h.
Series [7] is described as follows: cells. The series is classed as functional, cell-based. Particulars: Homo sapiens, 72 h.
Series [8] has as its system L-428. The series can be described thus: cells. The format is functional, cell-based. The note with it: Homo sapiens, L-428, 72 h.
In series [9] the test system is MM473. The series can be described thus: cells. Particulars: Homo sapiens, MM473, 72 h. The format is functional, cell-based.
In series [10] the target is Histone deacetylase 1 (Homo sapiens, UniProt Q13547). The experiment in a line: Inhibition of HDAC1 (unknown origin) using RHKK(Ac)AMC as substrate after 1 to 2 hrs by fluorescence assay.
The target of series [11] is Histone deacetylase 2 (Homo sapiens, UniProt Q92769). The experiment in a line: Inhibition of HDAC2 (unknown origin) using RHKK(Ac)AMC as substrate after 1 to 2 hrs by fluorescence assay.
For series [12], the target named is Histone deacetylase (HDAC1 and HDAC2) (Homo sapiens) (UniProt Q13547+Q92769). The series can be described thus: Inhibition of HDAC1/2 in human MM473 cells assessed as increase in hyperacetylation of nuclear histone H4 at 0.2 to 0.5 uM after 24 hrs by Western blot method. The format is cell-based. The method, boiled down:
(§1)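 MM473 cells treated 24 h (0.2 and 0.5 µM), lysed in NP-40 or RIPA with protease/phosphatase inhibitors; 40 µg protein run on SDS-PAGE, transferred to nitrocellulose, blocked in 5% milk/TBST, probed overnight for acetyl-H4, H4, acetyl-tubulin and α-tubulin, HRP secondaries, ECL chemiluminescence; band density normalised to α-tubulin.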

Series [13] concerns the target Protein deacetylase HDAC6 (Homo sapiens) (UniProt Q9UBN7). The experiment in a line: Inhibition of HDAC6 in human MM473 cells assessed as increase in hyperacetylation of cytoplasmic alpha-tubulin at 0.2 to 0.5 uM after 24 hrs by Western blot method. The format is cell-based. The method, boiled down: as §1
The test system of series [14] is MM473. The series can be described thus: Cell cycle arrest in human MM473 cells assessed as accumulation at G0/G1 phase at 4 uM after 24 hrs by propidium iodide staining-based flow cytometric method (reference value: 54.5%). The format is functional.
The test system of series [15] is MM473. The series can be described thus: Induction of apoptosis in human MM473 cells at 4 uM after 48 hrs by propidium iodide staining-based flow cytometric method (reference value: […]). The format is functional.
The test system of series [16] is MM473. The series can be described thus: Cell cycle arrest in human MM473 cells assessed as accumulation at S phase at 4 uM after 72 hrs by propidium iodide staining-based flow cytometric method (reference value: 15.1%). The series is classed as functional.
The subject of series [17] is MM473. The series can be described thus: Induction of apoptosis in human MM473 cells at 4 uM after 72 hrs by propidium iodide staining-based flow cytometric method (reference value: 1.4%). The format is functional.
Series [18] can be described thus: Cell cycle arrest in human MM487 cells assessed as accumulation at S phase at 0.3 uM after 24 hrs by propidium iodide staining-based flow cytometric method (reference value: 25.2%). The series is classed as functional.
Series [19] in a line: Induction of apoptosis in human MM487 cells at 0.3 uM after 24 hrs by propidium iodide staining-based flow cytometric method (reference value: 0.5%). The format is functional.
Series [20] deals with Mus musculus. The series can be described thus: Toxicity in CD1 nude mouse xenografted with human MM473 cells assessed as body weight loss at 90 mg/kg, iv administered every 4 days per week for 3 weeks measured during compound dosing and on day 40 post last dose. The series is classed as organism-based. Particulars: in vivo. In outline: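 MM473 mesothelioma cells (F-10, 10% FBS, G418; mycoplasma-checked, >95% viable) injected intrapleurally, 1x10⁶ in 200 µl M199 per CD-1 nude mouse. Treatment i.v. from day 15 when tumours were growing, in 10% 1:1 ethanol–Cremophor in saline, q4dx3w; vehicle control. Tumour burden followed weekly by IVIS bioluminescence after i.p. D-luciferin (100 µL/10 g), as average radiance; body weight recorded.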

Sequence of Histone deacetylase 2 (Q92769 whole entry): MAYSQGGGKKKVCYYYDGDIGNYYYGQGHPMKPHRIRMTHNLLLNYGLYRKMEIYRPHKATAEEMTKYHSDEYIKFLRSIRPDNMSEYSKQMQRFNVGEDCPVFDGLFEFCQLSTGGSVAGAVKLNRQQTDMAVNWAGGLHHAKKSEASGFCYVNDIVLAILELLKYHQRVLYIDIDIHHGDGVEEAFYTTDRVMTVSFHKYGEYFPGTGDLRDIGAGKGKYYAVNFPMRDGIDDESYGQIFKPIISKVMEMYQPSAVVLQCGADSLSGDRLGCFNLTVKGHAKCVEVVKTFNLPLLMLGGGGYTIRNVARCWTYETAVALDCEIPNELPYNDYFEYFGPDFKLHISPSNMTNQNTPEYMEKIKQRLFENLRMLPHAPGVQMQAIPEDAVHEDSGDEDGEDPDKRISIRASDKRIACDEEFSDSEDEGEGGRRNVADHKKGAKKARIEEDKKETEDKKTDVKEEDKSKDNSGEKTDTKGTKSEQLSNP
Sequence of Protein deacetylase HDAC6 (Homo sapiens) (Q9UBN7 whole entry): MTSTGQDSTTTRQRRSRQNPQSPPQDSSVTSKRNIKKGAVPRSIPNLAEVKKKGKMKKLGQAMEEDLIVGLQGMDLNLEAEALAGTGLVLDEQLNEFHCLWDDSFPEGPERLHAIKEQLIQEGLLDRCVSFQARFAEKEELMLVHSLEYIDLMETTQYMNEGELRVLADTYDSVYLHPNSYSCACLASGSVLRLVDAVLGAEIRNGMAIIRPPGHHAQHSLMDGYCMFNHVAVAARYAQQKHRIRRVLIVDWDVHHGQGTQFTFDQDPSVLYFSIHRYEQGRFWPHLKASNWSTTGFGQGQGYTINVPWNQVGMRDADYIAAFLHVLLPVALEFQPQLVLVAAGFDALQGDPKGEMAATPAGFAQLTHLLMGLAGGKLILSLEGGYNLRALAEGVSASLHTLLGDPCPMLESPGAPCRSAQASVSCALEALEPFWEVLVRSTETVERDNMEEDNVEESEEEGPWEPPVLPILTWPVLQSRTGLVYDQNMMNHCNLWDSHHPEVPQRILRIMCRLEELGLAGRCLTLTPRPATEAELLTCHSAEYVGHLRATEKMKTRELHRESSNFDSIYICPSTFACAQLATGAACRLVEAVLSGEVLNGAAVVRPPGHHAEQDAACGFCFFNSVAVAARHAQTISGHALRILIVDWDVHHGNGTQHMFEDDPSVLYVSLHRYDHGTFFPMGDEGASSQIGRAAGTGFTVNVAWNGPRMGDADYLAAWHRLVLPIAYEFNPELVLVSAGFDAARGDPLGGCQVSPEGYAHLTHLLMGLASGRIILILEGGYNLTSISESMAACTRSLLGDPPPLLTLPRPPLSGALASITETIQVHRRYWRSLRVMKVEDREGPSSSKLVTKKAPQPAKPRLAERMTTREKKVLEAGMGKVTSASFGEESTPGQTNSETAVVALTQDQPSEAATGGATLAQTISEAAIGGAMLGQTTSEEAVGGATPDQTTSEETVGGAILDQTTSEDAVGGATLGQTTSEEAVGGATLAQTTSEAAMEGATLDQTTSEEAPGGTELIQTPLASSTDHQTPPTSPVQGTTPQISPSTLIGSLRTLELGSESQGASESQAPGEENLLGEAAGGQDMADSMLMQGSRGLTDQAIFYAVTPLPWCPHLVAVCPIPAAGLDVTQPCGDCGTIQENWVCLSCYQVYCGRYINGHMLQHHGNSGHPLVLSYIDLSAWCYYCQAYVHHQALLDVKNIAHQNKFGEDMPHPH
Sequence of Histone deacetylase (HDAC1 and HDAC2) (Homo sapiens) (Q13547 whole entry, looked up): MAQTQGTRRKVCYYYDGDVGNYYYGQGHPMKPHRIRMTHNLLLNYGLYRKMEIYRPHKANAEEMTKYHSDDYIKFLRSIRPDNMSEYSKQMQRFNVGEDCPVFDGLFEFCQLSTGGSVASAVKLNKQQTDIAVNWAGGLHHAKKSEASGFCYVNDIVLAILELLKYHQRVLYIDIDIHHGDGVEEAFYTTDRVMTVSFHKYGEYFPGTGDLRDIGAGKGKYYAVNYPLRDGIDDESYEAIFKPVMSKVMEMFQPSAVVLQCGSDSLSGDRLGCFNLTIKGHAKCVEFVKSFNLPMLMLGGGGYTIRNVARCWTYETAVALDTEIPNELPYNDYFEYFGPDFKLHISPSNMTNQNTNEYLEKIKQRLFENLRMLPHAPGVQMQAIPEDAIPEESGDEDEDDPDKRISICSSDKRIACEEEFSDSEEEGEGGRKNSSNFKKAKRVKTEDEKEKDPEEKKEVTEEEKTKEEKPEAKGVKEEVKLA
Sequence of Histone deacetylase (HDAC1 and HDAC2) (Homo sapiens) (Q92769 whole entry, looked up): as the sequence (Q92769 whole entry) above
Sequence of Histone deacetylase 1 (Q13547 whole entry): as the sequence (Q13547 whole entry, looked up) above

For `CC[C@@]1(O)C(=O)OCc2c1cc1n(c2=O)Cc2c-1nc1ccccc1c2/C=N/OCCCCCC(=O)NCCSSCCNC(=O)/C(Cc1ccc(O)c(Br)c1)=N\O`, the concentration for half-maximal inhibition (IC50) in series [1] was determined as 50 nM; in series [2] it was 470 nM; in series [3], 110 nM; in [4] it was 760 nM; in series [5], 220 nM; in series [6] it was 830 nM. Besides, the half-inhibitory concentration (IC50) in [7] worked out at 300 nM; in [8] it was 600 nM; in series [9], 1900 nM; in series [10], 150 nM; in series [11], 327 nM. Also, the inhibition result in series [12] was “Active”. Moreover, the inhibition result in series [13] was “inactive”. For the same molecule, the Activity in [14] is 28%; in [15] it was 9.9%; in [16] it was 79.3%; in series [17], 11%; in series [18], 77.62%; in series [19], 2.6%. Moreover, the Activity entry in series [20] is on record as “Non-Toxic”.
